This is an account of results in ChEMBL document CHEMBL1154682, “Discovery of novel benzoxazinones as potent and orally active long chain fatty acid elongase 6 inhibitors” (J Med Chem, 2009).

Data set [1] is described as follows: Unbound fraction in C57BL/6N mouse plasma. It counts as ADME, cell-free. The method in brief: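 Equilibrium dialysis was run with C57BL/6N mouse plasma adjusted to pH 7.4 and spiked with 1 μM compound, dialysed against PBS for 6 h at 37 °C. Both sides were analysed by LC-MS/MS. Unbound fraction = Cf/Cp × 100. Mean of n = 3.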
Data set [2] concerns the target T1, Very long chain fatty acid elongase 6 (Homo sapiens, UniProt Q9H5J4).
T1 sequence (Q9H5J4 whole entry): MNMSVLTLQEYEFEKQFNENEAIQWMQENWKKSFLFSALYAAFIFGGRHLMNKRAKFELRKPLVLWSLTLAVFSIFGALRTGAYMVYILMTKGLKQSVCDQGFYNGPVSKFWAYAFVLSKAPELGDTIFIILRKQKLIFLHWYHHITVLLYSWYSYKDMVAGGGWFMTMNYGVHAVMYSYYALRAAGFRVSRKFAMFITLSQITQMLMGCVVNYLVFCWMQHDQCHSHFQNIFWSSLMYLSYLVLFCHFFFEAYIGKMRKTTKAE
Kind of data set: Inhibition of human ELOVL6 expressed in Pichia pastoris using palmitoyl-CoA by long chain fatty acyl-CoA elongation assay. In short, it runs like this:
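Microsomes (3 μg) from Pichia pastoris SMD1168 expressing FLAG-tagged human or mouse ELOVL6 were incubated 1 h at 37 °C in 100 mM potassium phosphate pH 6.5 with 40 μM palmitoyl-CoA, 20 μM malonyl-CoA plus [14C]-malonyl-CoA, 500 μM NADPH, 200 μM BSA and 1 μM rotenone. DMSO was 1.0% final. After HCl hydrolysis, filter-retained 14C was counted. IC50 came from nonlinear regression on % of control.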

By fraction unbound is commonly meant free concentration divided by total concentration. Read a low fraction unbound as extensive binding. As a reminder, the IC50 is the concentration that gives 50% inhibition. A lower IC50 goes with higher potency.

The structures appear in SMILES notation.

In turn, `O=C1Nc2ccc(Cl)cc2C(CNC(=O)c2ccc(F)cc2)(C(F)(F)F)O1` (configuration not stated) returned a free fraction (fraction unbound) in data set [1] of 0.053. As for `CS(=O)(=O)c1ccc(C(=O)NCC2(C(F)(F)F)OC(=O)Nc3ccc(Cl)cc32)cc1` (configuration not stated), in data set [2], the IC50 was above 10000 nM. `O=C(Nc1ccc(F)cc1)OCC1(C(F)(F)F)OC(=O)Nc2ccc(Cl)cc21` (configuration not stated) registered an IC50 in data set [2] of 142 nM. The compound `CC1(COC(=O)Nc2ccc(F)cc2)OC(=O)Nc2ccc(Cl)cc21` (configuration not stated) yielded an IC50 in data set [2] of 1360 nM. As to `CCC1(COC(=O)Nc2ccc(F)cc2)OC(=O)Nc2ccc(Cl)cc21` (configuration not stated), the half-maximal inhibitory concentration (IC50) in data set [2] was found to be 2260 nM. Consider `CC(C)C1(COC(=O)Nc2ccc(F)cc2)OC(=O)Nc2ccc(Cl)cc21` (configuration not stated), for which, in data set [2], inhibition was half-maximal at 5030 nM (IC50). Same read-out and setting: with `O=C1Nc2ccc(Cl)cc2C(CNC(=O)c2ccc(-c3ccccc3)cc2)(C(F)(F)F)O1` (configuration not stated) the figure was above 10000 nM.
